Our source for the cytotoxicity values is ChEMBL document CHEMBL4513216, “Probing the Open Global Health Chemical Diversity Library for Multistage-Active Starting Points for Next-Generation Antimalarials” (ACS Infect Dis, 2020).

Molecules are shown by their SMILES.

A short description of this series: Toxicity liver stage against HepG2, at 10uM. The series is classed as cell-based. Also on record: test concentration 10 uM, cell line HepG2-A16-CD81EGFP. The settings on record: human, HepG2-A16-CD81EGFP cells; read-out: INHIBITION
In a few lines: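 Uninfected HepG2-A16-CD81EGFP cells, 3 × 10^3 per well, 1536-well, plated on prespotted compound at 10 μM final, parasite-free screening media added to match infected plates; puromycin 10 μM positive, DMSO 0.5% negative; run in parallel with 48 h PbLuc assay at 37 °C, 5% CO2; viability by CellTiter-Glo luminescence, normalized to controls.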
`c1cc(-c2nnc([C@H]3CCN(C4CCCCC4)C3)o2)ccn1`: the cytotoxicity at 10 µM was -102%.

Regarding `CCCS(=O)(=O)N1Cc2c(ncn2Cc2ccccc2)C[C@H]1C(=O)OC`, the cytotoxicity at 10 µM turned out to be 0.434%.

Turning to `O=S1(=O)c2ccccc2C(O)CN1CCO` (stereo not given), the cytotoxicity at 10 µM was 2.37%.

With `Cn1cccc1C(=O)NCc1cnc2n1CCN(C(N)=O)CC2`, the cytotoxicity at 10 µM worked out at 0.312%. Then `O=C(c1ccoc1)N1CCO[C@]2(CCC[C@@H]2COCc2ccncc2)C1`, with 0.341%; and `Cc1ncoc1C(=O)N1C[C@@H]2COC[C@]2(c2nnc(C3CC3)o2)C1`, with -2.08%. In the case of `O=C(c1cccs1)N1CCC2(CC1)CC(Oc1ccccc1)CO2` (stereo not given) it was 15.4%; in that of `N#Cc1ccc(OC[C@]23COC[C@H]2CN(Cc2ccoc2)C3)nc1`, -0.762%. Then `Cc1nc(N2CCCC2)nc2c1CCN(C(=O)NC1CCCC1)CC2`, with 3.8%.

As for `CCOc1cc(-c2cc(=O)n3c(n2)CCCCC3)ccc1O`, the cytotoxicity at 10 µM was 1.32%.

`Cc1noc(C)c1CN1CCOC2(CCCN(c3nccs3)C2)C1` (stereo not given): the cytotoxicity at 10 µM was 2.39%. In the case of `Cc1c(Cl)c(C(=O)NCc2ccc(F)cc2)nn1C` it was -2.26%; in that of `CCc1cc(=O)n(CC(=O)NCC2CCCO2)c(-c2cccc(F)c2)n1` (stereo not given), -1.61%. Then `CC(Cn1cccn1)NC(=O)c1cc(C2CC2)nc2c1cnn2C` (stereo not given), with 0.351%; and `Cc1nc(O)cc([C@@H]2CN(S(=O)(=O)N(C)C)C[C@H]2c2ccccc2F)n1`, with 5.8%. For `COc1ccc(OCCc2cc(C3CNCCO3)nn2C)cc1` (stereo not given), the cytotoxicity at 10 µM was found to be 7.13%. In the case of `Cc1cc(NCCNS(=O)(=O)c2cn(C)nc2C)c2ccccc2n1` it was 1.78%.

As for `CN1CCCC1c1ccnc(-c2ccccn2)n1` (stereo not given), the cytotoxicity at 10 µM was -5.26%. Then `CC(C)(C)OC(=O)N1CCN(c2ccc(F)cc2)CC1C(=O)O` (stereo not given), with -1.73%; and `CN(C)C(=O)C1(C)CN(Cc2cn(C)c3ccc(F)cc23)CCO1` (stereo not given), with 4.57%; and `CNC(=O)CN1CCOC(c2cccc(N)n2)C1` (stereo not given), with -5.22%. In the case of `Cc1noc(C)c1-c1ccc(C2CCCN2C(=O)c2cccnc2)nc1` (stereo not given) it was 4.7%; in that of `CNC(=O)c1ccc(C2CN(C(=O)c3scnc3C)CCO2)nc1` (stereo not given), 19.7%. Then `Cc1ccc2cc(CNCCCN3CCOCC3)c(=O)[nH]c2c1C`, with -10.1%; and `Cc1cc(C)c2ncc(C#N)c(NC3CCN(CC(N)=O)CC3)c2c1`, with -4.38%; and `CC(C)(CNc1ccccc1S(=O)(=O)C(F)F)N1CCOCC1`, with 12.2%.

In the case of `COCCN1CC(C(=O)NCc2ccc(C)s2)CC1=O` (stereo not given), the cytotoxicity at 10 µM came to 5.27%. Then `CCCN(Cc1cnn(C)c1)S(=O)(=O)c1cc(C)cc(F)c1`, with 16.2%; and `CN(C)c1ncccc1CNCc1cccc(O)c1`, with 5.05%. Regarding `CC(O)c1cnn(-c2ccccc2)c1` (stereo not given), the cytotoxicity at 10 µM is -1.55%. Then `O=C(CN1CCCS1(=O)=O)Nc1ccc(OC2CCCC2)cc1`, with -7.31%; and `CCCC(=O)NC(Cc1ccc(C)cc1)c1ccccn1` (stereo not given), with -2.25%. In the case of `Cc1ccc(-c2nc(C(=O)N(C)CC(=O)N3CCCC3)cs2)c(C)c1` it was -2.28%; in that of `CN(Cc1nc(C(C)(C)C)no1)C1CCS(=O)(=O)C1` (stereo not given), 15.2%.

Take `CCOC(=O)c1ccc(CNC(=O)c2ccc(C)nc2)o1`: the cytotoxicity at 10 µM came out at 10.6%.

As to `Cn1c(C2CC2)nc2cc(NC(=O)C3CCOC3)ccc21` (stereo not given), the cytotoxicity at 10 µM came to 3.09%.

As to `Cc1ccc(C(N)=O)cc1NCCOc1cccc(C#N)c1`, the cytotoxicity at 10 µM was found to be 2.87%. Then `O=C1CC2(CCCC2)C(=O)N1CC(O)COCc1ccccc1F` (stereo not given), with 0.927%.

Take `CC(C)C1CN(S(=O)(=O)c2ccc(C#N)cc2)CCS1` (stereo not given): the cytotoxicity at 10 µM amounted to 6.88%.

Turning to `CCOCc1nnc(NCc2ccsc2)o1`, the cytotoxicity at 10 µM is -0.432%. In the case of `Cc1noc(-c2ccnc(N3CCCN(C4CCOCC4)CC3)c2)n1` it was -2.85%. Then `Cn1ccc(NC2CCN(C3CC3)C2=O)n1` (stereo not given), with 7.31%; and `Cc1ncsc1CNC(=O)CCN1CCN(c2ccccn2)CC1`, with 2.31%; and `COc1cccc2c1N(S(=O)(=O)c1cc(C(=O)O)cs1)CCC2`, with -1.95%. Then `CC1CN(C)CCN1Cc1cccc(C(=O)NCc2ccco2)c1` (stereo not given), with 3.33%; and `Cc1nc(-c2cccc(C(=O)N(C)CC(C)O)c2)cs1` (stereo not given), with 2.68%.

Regarding `NC(=O)C1CCN(CCCNC(=O)Nc2nncs2)CC1`, the cytotoxicity at 10 µM is -0.165%. In the case of `COCCCOc1ccc(C(=O)N(Cc2cnn(C)c2)C(C)C)cn1` it was 2.1%.

In the case of `Cc1nc(CC(C)C)sc1C(=O)N1CCC(C2(C)OCCO2)CC1`, the cytotoxicity at 10 µM was determined as 4.21%.

Turning to `O=C(c1ccc[nH]1)N1CCc2nnc(Cn3cccc3)n2CC1`, the cytotoxicity at 10 µM came to 3.46%. In the case of `COc1ccccc1C(=O)N1CCOC2(CCCN(C(C)=O)C2)C1` (stereo not given) it was -72.9%; in that of `O=C1CC2(CCN(Cc3ncc[nH]3)CC2)CN1Cc1cc(F)cc(F)c1`, -5.53%.

On to `Cc1ccc([C@@H]2CN(C(=O)c3ccon3)C[C@H]2NC(=O)C2CC2)cc1`, for which the cytotoxicity at 10 µM came out at 1.08%. Then `CCCc1cc(C(=O)N2CCC3(CC2)CN(CCN(C)C)C(=O)O3)no1`, with 14.1%. Then `COCCC(=O)N(C)CCC1=CCN(C)CC1`, with -6.93%; and `CCCc1cc(N2CCC(NCC3(O)CCN(C)CC3)CC2)nc(C)n1`, with -16.1%. In the case of `CC(C)c1nccn1C(C)C(=O)N1CCN(c2cnccn2)CC1` (stereo not given) it was -12.5%; in that of `CC(C)c1cc(C(=O)N2CCCN(CCCc3ccccc3)CC2)[nH]n1`, 0.271%; in that of `CCN(Cc1cnn(C)c1)C[C@H]1CC[C@@H](Cc2ccc(CO)cc2)O1`, 5.95%.

Consider `CN(C)c1ccc(C(=O)N2Cc3cnc(C(C)(C)C)nc3C2)cc1`, for which the cytotoxicity at 10 µM was -5.51%. As for `CN1CC2(CCN(C(=O)c3ccc(-n4cnnc4)cc3Cl)CC2)OC1=O`, the cytotoxicity at 10 µM is 4.03%. Turning to `Cn1c(CCNC(=O)CC[C@@H]2CCCN3CCCC[C@H]23)n[nH]c1=O`, the cytotoxicity at 10 µM stood at 4.13%. In the case of `CN1CC2(CCN(C(=O)c3ccc4nonc4c3)CC2)CC1=O` it was 0.873%. Then `CCCN(CCc1ccccc1)C(=O)c1ccccc1NCC(=O)O`, with 7.38%; and `CCn1cnnc1CCNC(=O)C1COc2ccc(OC)cc2C1` (stereo not given), with -1.31%; and `CC(C)c1nc(CCN(C)C(=O)C2COc3ccccc3C2)no1` (stereo not given), with 4.31%. In the case of `CC(NC(=O)c1ccoc1)c1ccc2c(c1)CCC(=O)N2` (stereo not given) it was -1.36%; in that of `Cc1cnn(C2CCCN(C(=O)c3cc4nc(C)ccc4o3)C2)c1` (stereo not given), 2.22%; in that of `O=C1C(NCc2nnc3n2CCCC3)CCN1c1ccccc1F` (stereo not given), -4.92%.

Turning to `O=C(NCc1nn(-c2ccccc2)c2c1CCC2)NC1CCOCC1`, the cytotoxicity at 10 µM was -8.72%. Then `Cc1oncc1C(=O)NCc1ccnc(OCC(F)(F)F)c1`, with -3.39%. Then `CN1CCC/C1=N\S(=O)(=O)c1ccc(NC(=O)Cc2cccs2)cc1`, with -10.6%. As for `CNS(=O)(=O)c1ccc(CNC(=O)c2c(C)oc(C)c2C)cc1`, the cytotoxicity at 10 µM is -17.1%. For `O=C(CCc1ccncc1)NCc1csc(Br)c1`, the cytotoxicity at 10 µM is -15.5%. In the case of `CCc1noc(CNC2CCCN(Cc3noc(C4CC4)n3)C2)n1` (stereo not given) it was -25.6%; in that of `COc1c(CNCC(O)c2ccc(C)cc2)c(C(C)C)nn1C` (stereo not given), -10.6%; in that of `Cc1ncsc1C(=O)N(Cc1cccnc1)C1CC1`, -4.84%. As for `CC(C)(CNC(=O)CCOc1cccc(F)c1)C(N)=O`, the cytotoxicity at 10 µM is -0.704%. In the case of `COc1ccccc1-c1noc(CN2CCCC2Cn2cccn2)n1` (stereo not given) it was -8.95%.

`COc1ccc(CC(=O)N2CCCC(n3cc(C)cn3)C2)cc1F` (stereo not given): the cytotoxicity at 10 µM was 1.88%. In the case of `Cc1nc[nH]c1CN(Cc1ccccc1F)C1CC(C)(C)NC(C)(C)C1` it was -3.41%. In the case of `c1cncc(OC[C@]23COC[C@H]2CN(Cc2nccs2)C3)c1` it was -1.43%. As for `O=C1CCC2(CCCN(C(=O)c3ccccn3)CC2)N1` (stereo not given), the cytotoxicity at 10 µM is -2.51%. In the case of `COCC(=O)N1CCC2(CC1)CC(COC)N(c1ncccn1)C2` (stereo not given) it was 6.85%; in that of `O=C(CC1CC1)N[C@@H]1CN(Cc2ccc(F)cc2)C[C@@H]2CCCO[C@@H]21`, 14.9%. In the case of `Cc1occc1C(=O)N1C[C@@H]2[C@@H](C1)OCC(=O)N2Cc1cccnc1` it was 0.661%; in that of `Cc1cc(C(=O)N2CCC3(CCN3Cc3ccc(F)cc3)C2)no1` (stereo not given), 4.29%; in that of `CN(C)C(=O)c1nn(C)c2c1CN(Cc1cccs1)C2`, 4.9%.

`O=C1C[C@H]2[C@@H](CCN2C(=O)Cc2ccccc2)N1Cc1cccnc1`: the cytotoxicity at 10 µM is -3.86%. Then `CC(NCc1c(C(C)C)nn(C)c1N(C)C)C(=O)NC1CCCC1` (stereo not given), with 0.966%; and `Cc1ccc(CN2C[C@@H]3CCN(Cc4cccnc4)C(=O)[C@H]3C2)s1`, with 0.434%; and `CN(C)C(=O)CC1CC2(CCN(Cc3ccoc3)CC2)c2ccccc21` (stereo not given), with -10.1%. In the case of `O=C([C@H]1CCCO1)N1CCOC2(CCCN(c3ncccc3F)C2)C1` (stereo not given in full) it was 1.73%.

On to `Cc1ccc(CN2C[C@@H]3COC[C@@H](NS(C)(=O)=O)[C@@H]3C2)o1`, for which the cytotoxicity at 10 µM was -8.52%. Regarding `O=C(c1ccsc1)N1C[C@H]2CCC[C@@]2(COCc2cccnc2)C1`, the cytotoxicity at 10 µM is -2.86%.
